# From ChEMBL document CHEMBL1124031, “6-[18F]fluorometaraminol: a radiotracer for in vivo mapping of adrenergic nerves of the heart” (J Med Chem, 1988)
# Key:
# Rattus norvegicus [1] = species: Rattus norvegicus; test: Desmethylimipramine blockade of compound with [3H]NE as radiotracer, and percentage change was measured in rat right ventricle; assay type: functional, Heart right ventricle
# Summary of the method: (§1)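 Comparison study with [3H]NE (levo-[7-3H], 15–20 Ci/mmol) as tracer in female Sprague–Dawley rats (230–290 g). Rats were pretreated with DMI·HCl 10 mg/kg ip, or an equal volume of saline ip, 30 min before iv tracer. Value is the percent change in tissue tracer concentration versus saline controls; five rats per group.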
# Rattus norvegicus [2] = species: Rattus norvegicus; test: Concentration of compound in left atrium of rats, pretreated with desmethylimipramine, assessed using [18F]- as radiotracer;Dose/g; assay type: ADME, organism-based, Cardiac atrium; settings: in vivo
# Summary of the method: (§2)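 Female Sprague–Dawley rats (230–290 g) got DMI·HCl 10 mg/kg ip, or an equal volume of saline ip for controls, 30 min before iv [18F] tracer (5 µCi). Killed 1.5 h after tracer. Duplicate tissue samples were weighed and gamma counted. Values are decay-corrected % dose/g normalized to 250 g body weight, mean ± SEM, four rats per group.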
# Rattus norvegicus [3] = species: Rattus norvegicus; test: Desmethylimipramine blockade of compound with [3H]-NE as radiotracer, and percentage change was measured in rat left ventricle; assay type: functional, Heart left ventricle; summary of the method: as §1
# Rattus norvegicus [4] = species: Rattus norvegicus; test: Concentration of compound in liver of rats, pretreated with desmethylimipramine, assessed using [18F]- as radiotracer;Dose/g; assay type: ADME, organism-based; settings: in vivo; summary of the method: as §2
# Rattus norvegicus [5] = species: Rattus norvegicus; test: Concentration of compound in spleen of rats, pretreated with desmethylimipramine, assessed using [18F]- as radiotracer;Dose/g; assay type: ADME, organism-based; settings: in vivo; summary of the method: as §2
# Rattus norvegicus [6] = species: Rattus norvegicus; test: Concentration of compound in right ventricle of rats, pretreated with desmethylimipramine, assessed using [18F]- as radiotracer;Dose/g; assay type: ADME, organism-based, Heart right ventricle; settings: in vivo; summary of the method: as §2
# Rattus norvegicus [7] = species: Rattus norvegicus; test: Concentration of compound in blood of rats, pretreated with desmethylimipramine, assessed using [18F]- as radiotracer;Dose/g; assay type: ADME, organism-based; settings: in vivo; summary of the method: as §2
# Rattus norvegicus [8] = species: Rattus norvegicus; test: Concentration of compound in left ventricle of rats, pretreated with desmethylimipramine, assessed using [18F]- as radiotracer;Dose/g; assay type: ADME, organism-based, Heart left ventricle; settings: in vivo; summary of the method: as §2
# Rattus norvegicus [9] = species: Rattus norvegicus; test: Desmethylimipramine blockade of compound with [3H]NE as radiotracer, and percentage change was measured in rat left atrium; assay type: functional, Cardiac atrium; summary of the method: as §1
# Rattus norvegicus [10] = species: Rattus norvegicus; test: Concentration of compound in right atrium of rats, pretreated with desmethylimipramine, assessed using [18F]- as radiotracer;Dose/g; assay type: ADME, organism-based, Cardiac atrium; settings: in vivo; summary of the method: as §2
# Rattus norvegicus [11] = species: Rattus norvegicus; test: Desmethylimipramine blockade of compound with [3H]NE as radiotracer, and percentage change was measured in rat right atrium; assay type: functional, Cardiac atrium; summary of the method: as §1
# Rattus norvegicus [12] = species: Rattus norvegicus; test: Desmethylimipramine blockade of compound with [3H]NE as radiotracer, and percentage change was measured in rat blood; assay type: functional; summary of the method: as §1
# Rattus norvegicus [13] = species: Rattus norvegicus; test: Desmethylimipramine blockade of compound with [3H]NE as radiotracer, and percentage change was measured in rat spleen; assay type: functional; summary of the method: as §1
structure (smiles),measurement,setting,value
CC(N)C(O)c1cc(O)ccc1F (stereo not drawn),Change,Rattus norvegicus [1],-96%
same,Dose,Rattus norvegicus [2],0.24%
same,Change,Rattus norvegicus [3],-97%
same,Dose,Rattus norvegicus [4],0.77%
same,Dose,Rattus norvegicus [5],0.2%
same,Dose,Rattus norvegicus [6],0.2%
same,Dose,Rattus norvegicus [7],0.12%
same,Dose,Rattus norvegicus [8],0.15%
same,Change,Rattus norvegicus [9],-95%
same,Dose,Rattus norvegicus [10],0.24%
same,Change,Rattus norvegicus [11],-95%
same,Change,Rattus norvegicus [12],55%
same,Change,Rattus norvegicus [13],-86%
